Rows were chosen to be rich in hits. Some 2.9% of all compounds tested hit in one or more screens of this group.
ATG4B inh: ATG4B (human) cysteine protease inhibition | hit rate 0.51% among 340,000 | inhibition, % at 8.33 µM | ATG4B cleavage of LC3-PLA2, NBD-HPC fluorescence, 1 h | Q9Y4P1; in the data active = inhibition above about 40%
ABHD4 inh: inhibitors of mouse ABHD4; Q8VD66; purified mABHD4, FP-Rh probe fluorescence polarization; inhibition, % at 8.92 µM; hit rate 0.54% among 370,000;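 active = inhibition exceeding the mean over every tested compound plus 3 SD, cut at about 30% in these data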;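 note: 0% = plate median of compound wells and 100% = S159A mutant with DMSO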
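Test system: mABHD4 protein; Read-out basis: % inhibition; Incubation: 45 min + 60 min at 25 °C; Repeats: single replicate; Technique: fluorescence polarization with parallel and perpendicular emission, 525/598 nm; Compound: 8.92 µM, single dose; Benchmarks: full inhibition S159A mutant plus DMSO, zero as sample-well median.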
TCR CD3 inh: human TCR-CD3 binding inhibition; hit rate 0.37% among 360,000; TAMRA-labeled TCR probe fluorescence, biochemical; inhibition, % at 9.4 µM; in the data active = inhibition above about 19%;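 note: recombinant mutant TCR 2C K166C tagged with TAMRA read by polarization; 0% = receptor in buffer alone and 100% = receptor with positive control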
PRMT1 inh: inhibitors of human PRMT1; recombinant PRMT1, activity-based probe fluorescence polarization; inhibition, % at 2.79 µM; hit rate 1.3% among 370,000;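 active = inhibition above about 21% made by adding two undisclosed values, limit read from the data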
SIAE inh: inhibitors of human sialic acid acetylesterase SIAE; Q9HAT2; SIAE FP-Rh probe binding, fluorescence polarization; inhibition, % at 9.66 µM; hit rate 0.69% among 370,000; AID 1053197;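 active = inhibition above a cutoff: mean of compounds within the control limits plus 3 SD of those, cut at about 17% in these data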;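 note: 0% = plate median of compound wells and 100% = probe without SIAE protein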
HTRA1 inhibitor: blocks human HTRA1 serine peptidase; Q92743; recombinant HTRA1, FP-rhodamine activity-based probe, fluorescence polarization; inhibition, % at 5.96 µM; hit rate 0.5% among 340,000; AID 504803; in the data active = inhibition above about 36%;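 note: 0% = enzyme with DMSO and 100% = wells lacking enzyme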
Target sequence (Q92743 whole entry, looked up): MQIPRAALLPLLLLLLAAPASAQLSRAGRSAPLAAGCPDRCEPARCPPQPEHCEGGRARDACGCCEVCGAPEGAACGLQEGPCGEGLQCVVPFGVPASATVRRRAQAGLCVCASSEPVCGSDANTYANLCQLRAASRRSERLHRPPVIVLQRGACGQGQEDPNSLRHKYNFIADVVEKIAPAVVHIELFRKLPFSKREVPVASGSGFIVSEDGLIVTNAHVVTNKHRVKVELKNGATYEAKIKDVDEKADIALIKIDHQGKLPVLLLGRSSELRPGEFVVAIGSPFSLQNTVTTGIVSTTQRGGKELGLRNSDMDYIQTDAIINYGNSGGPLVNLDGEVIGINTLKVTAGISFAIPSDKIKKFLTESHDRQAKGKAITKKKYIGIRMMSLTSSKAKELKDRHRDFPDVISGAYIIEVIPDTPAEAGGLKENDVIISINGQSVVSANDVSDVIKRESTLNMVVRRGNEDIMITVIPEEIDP
HTRA1 conf: HTRA1 (human) inhibition, confirmation | shares compounds with HTRA1 inhibitor | recombinant HTRA1, FP-rhodamine activity-based probe, fluorescence polarization | inhibition, % at 5.96 µM | hit rate 66% among 1,600 | AID 540248;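 active = mean inhibition over three repeats above a set limit taken from the earlier primary screen, cut at about 37% in these data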;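 note: 0% = HTRA1 with DMSO and 100% = wells lacking HTRA1; inhibitors block probe binding so polarization drops and inhibition rises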
Numbers without * were called inactive.

What do the screens show for `Cc1nc(SCC(=O)N(C)c2ccccc2)[nH]c(=O)c1C`?
ABHD4 inh: 3; PRMT1 inh: -1; SIAE inh: 0

How did N/C(=N/OC(=O)c1ccccc1Cl)c1ncc([N+](=O)[O-])s1 do in these assays?
ATG4B inh: -10; ABHD4 inh: 2; TCR CD3 inh: 3; PRMT1 inh: 0; SIAE inh: 3; HTRA1 inhibitor: 57*; HTRA1 conf: 34

How did c1ccc(N=Nc2ccc3cccccc2-3)cc1 do in these assays?
ATG4B inh: 5; ABHD4 inh: 29; TCR CD3 inh: 8; PRMT1 inh: -1; SIAE inh: 16; HTRA1 inhibitor: 53*; HTRA1 conf: 64*

How did COC(=O)C1CN(Cc2ccc(Cl)cc2)CCS(=O)(=O)N1Cc1cn(Cc2ccc(C)cc2)nn1 (centres undefined) do in these assays?
ABHD4 inh: -3; PRMT1 inh: -1; SIAE inh: 0

What do the screens show for `C=CCn1c(COc2ccccc2F)nnc1SCC(=O)NC(=O)NCc1ccco1`?
ATG4B inh: -1; ABHD4 inh: 10; TCR CD3 inh: -3; PRMT1 inh: 1; SIAE inh: -3; HTRA1 inhibitor: -12

What do the screens show for `Cc1ccnc(Nc2nc(-c3ccc(O)cc3O)cs2)c1`?
ATG4B inh: 4; ABHD4 inh: 19; TCR CD3 inh: 8; PRMT1 inh: 1; SIAE inh: 10; HTRA1 inhibitor: 37*; HTRA1 conf: 44*

Results for CC1(OC(=O)C2CCCC2)C(=O)C=C2C=C(c3ccsc3)N(Cc3ccccc3)C=C2C1=O (centres undefined) ?
ATG4B inh: 0; ABHD4 inh: 24; TCR CD3 inh: -3; PRMT1 inh: 7; SIAE inh: 5; HTRA1 inhibitor: 38*; HTRA1 conf: 31

Results for CCc1ccc(C(=O)NNc2ccc(F)cc2F)cc1 ?
ATG4B inh: -4; ABHD4 inh: 5; TCR CD3 inh: -3; PRMT1 inh: 4; SIAE inh: -2; HTRA1 inhibitor: -2

What do the screens show for `CC(C)(C)c1ccc(OCc2ccc(C(=O)N/N=C/c3ccc(O)c(O)c3)cc2)cc1`?
ATG4B inh: 6; ABHD4 inh: 25; TCR CD3 inh: 2; PRMT1 inh: -3; SIAE inh: 13; HTRA1 inhibitor: 45*; HTRA1 conf: 81*

Results for CCNC(=O)c1sc(=S)n(CC)c1N ?
ATG4B inh: -2; ABHD4 inh: 2; TCR CD3 inh: 0; PRMT1 inh: 8; SIAE inh: 3; HTRA1 inhibitor: -4

What do the screens show for `CCCCC(=O)NC(c1ccc(C(C)C)cc1)c1ccc2cccnc2c1O` (centres undefined)?
ATG4B inh: 1; ABHD4 inh: 13; TCR CD3 inh: -2; PRMT1 inh: -2; SIAE inh: 9; HTRA1 inhibitor: 56*; HTRA1 conf: 53*

What do the screens show for `O=[N+]([O-])c1ccc(N/N=C/c2cccc(O)c2O)cc1`?
ATG4B inh: 3; ABHD4 inh: 21; TCR CD3 inh: -3; PRMT1 inh: 10; SIAE inh: 12; HTRA1 inhibitor: 64*; HTRA1 conf: 46*

What do the screens show for `C(=N\Nc1nc2ccccc2[nH]1)/c1cccc2cccnc12`?
ATG4B inh: -19; ABHD4 inh: 24; TCR CD3 inh: -5; PRMT1 inh: 15; SIAE inh: 14; HTRA1 inhibitor: 49*; HTRA1 conf: 54*

How did Cc1cc(-c2csc(N)n2)c(C)n1CCC(C)C do in these assays?
ATG4B inh: 0; ABHD4 inh: 19; TCR CD3 inh: 5; PRMT1 inh: 12; SIAE inh: 7; HTRA1 inhibitor: 53*; HTRA1 conf: 63*

How did O=C(Oc1c(Cl)cc(Cl)c2cccnc12)c1cccc([N+](=O)[O-])c1 do in these assays?
ATG4B inh: 3; HTRA1 inhibitor: 55*; HTRA1 conf: 40*

Results for C=CCN1C(=O)[C@@H](CC(=O)NCC23CC4CC(CC(C4)C2)C3)[C@]2(C(=O)OCC)CCCCC/C=C/12 ?
ABHD4 inh: 5; PRMT1 inh: 8; SIAE inh: 3

Results for COc1cccc(/C=N/NC(=O)c2c(C)nc3ccc(Br)cn23)c1O ?
ATG4B inh: -12; HTRA1 inhibitor: 54*; HTRA1 conf: 52*

How did N=C1CCC(=N)c2c1c(O)c1ccccc1c2O do in these assays?
ATG4B inh: -3; HTRA1 inhibitor: 88*; HTRA1 conf: 110*

Results for c1ccc(-c2csc(NC3CCCCC3)n2)cc1 ?
ATG4B inh: 15; ABHD4 inh: 0; TCR CD3 inh: -6; PRMT1 inh: -3; SIAE inh: -4; HTRA1 inhibitor: 0

Results for c1ccc(-c2c[nH]c3ccc(OCCN4CCOCC4)c(-c4ccccc4)c23)cc1 ?
ABHD4 inh: 2; PRMT1 inh: 0; SIAE inh: 2

Results for CCCc1cn(-c2ccc3c(c2)[C@@]2(CC(=O)N(C)C2c2ccccc2)C(=O)N3CC(C)C)nn1 (some centres undefined) ?
ABHD4 inh: 7; PRMT1 inh: -2; SIAE inh: 4

Results for CCCCCCCCC/C(=N\O)c1ccccn1 ?
ATG4B inh: 10; ABHD4 inh: -5; TCR CD3 inh: 2; PRMT1 inh: -1; SIAE inh: -6; HTRA1 inhibitor: 66*; HTRA1 conf: 66*

Results for COc1ccc([C@H]2OC(=O)C[C@@H]2C(=O)N2CCCCC2)cc1OC ?
ABHD4 inh: 5; PRMT1 inh: -1; SIAE inh: 0

How did CC1(C)CC(=O)C2=C(C1)N=C1c3ccccc3C(=O)C1C2c1ccc(Cl)cc1 (centres undefined) do in these assays?
ATG4B inh: 9; ABHD4 inh: 6; TCR CD3 inh: -1; PRMT1 inh: 5; SIAE inh: 13; HTRA1 inhibitor: 52*; HTRA1 conf: 51*

Results for c1ccc(-c2nc3cc4ccccc4cc3[nH]2)nc1 ?
ATG4B inh: -8; ABHD4 inh: 7; TCR CD3 inh: -1; PRMT1 inh: -2; SIAE inh: 15; HTRA1 inhibitor: 55*; HTRA1 conf: 60*

Results for COC(=O)c1cc(NCc2c(F)cccc2Cl)ccc1N1CCOCC1 ?
ATG4B inh: -1; ABHD4 inh: -6; TCR CD3 inh: 0; PRMT1 inh: 7; SIAE inh: -4; HTRA1 inhibitor: 0

How did Cc1cc(C)nc(SCC(=O)Nc2ccccc2[N+](=O)[O-])n1 do in these assays?
ATG4B inh: 4; ABHD4 inh: -5; TCR CD3 inh: 3; PRMT1 inh: -5; SIAE inh: 5; HTRA1 inhibitor: 5
